Data taken from ChEMBL document CHEMBL1123247, “Nucleoside conjugates. 7. Synthesis and antitumor activity of 1-beta-D-arabinofuranosylcytosine conjugates of ether lipids” (J Med Chem, 1986).

Legend:
L1210 [1] = assay: Antitumor activity was determined against the ic implanted L1210 lymphoid leukemia in mice by percent increase in life span at 300 mg/kg (1 qd treatment schedule) dosage; assay type: functional, Mus musculus
In short: (§1)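 DBA/2J mice, groups of 6 (26-32 g), got 1 × 10^5 L1210 cells ic on day 0. Dosing was ip starting 24 h later, as a sonicated solution or suspension in 0.9% NaCl with 0.5% Tween-80, over a wide dose range. Mice were followed daily until death. Median survival T/C was taken from survivors per NCI protocols, and ILS = (T/C − 1) × 100. Active range means doses giving ILS ≥25%; optimal dose means greatest ILS.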

P388 [2] = assay: Antitumor activity was determined against the ip implanted P388 leukemia in mice by percent median survival rate (treated/control) at 200 mg/kg (1 qd treatment schedule) dosage; >45.0/12.0; assay type: functional, Mus musculus; conditions: route intraperitoneal
P388 [3] = assay: Antitumor activity was determined against the ip implanted P388 leukemia in mice by percent increase in life span at 200 mg/kg (1 qd treatment schedule) dosage; assay type: functional, Mus musculus; conditions: route intraperitoneal
In short: (§2)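 DBA/2J mice, 23-33 g, in groups of 6, were inoculated ip with 1×10^6 P388 cells on day 0. Dosing was ip from 24 h on the stated schedules, in 0.9% NaCl with 0.5% Tween-80 (sonicated solution or suspension). Survival was followed daily until death or 45 days. Median T/C was calculated from survivors per NCI protocols, with ILS = (T/C − 1) × 100.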

L1210 [4] = assay: Antitumor activity against the ip implanted L1210 leukemia in mice expressed as optimal dose (1 qd treatment schedule) required to produce greatest increase in life span was determined; assay type: functional, Mus musculus
In short: (§3)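 DBA/2J mice, groups of 6 (23-28 g), were inoculated ip with 1 × 10^6 L1210 cells on day 0. Dosing was ip from 24 h, in 0.9% NaCl with 0.5% Tween-80 (sonicated solution or suspension). Mice were observed daily until death or day 45. Median survival T/C followed NCI protocols, and ILS = (T/C − 1) × 100. Active range means doses giving ILS ≥25%; optimal dose means greatest ILS.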

L1210 [5] = assay: Antitumor activity was determined against the ic implanted L1210 lymphoid leukemia in mice by range in survival days at 300 mg/kg (1 qd treatment schedule) dosage; Range is 14-18; assay type: functional, Mus musculus
L1210 [6] = assay: Antitumor activity was determined against the ic implanted L1210 lymphoid leukemia in mice by change in body weight at 300 mg/kg (1 qd treatment schedule) dosage
L1210 [7] = assay: Antitumor activity was determined against the ic implanted L1210 lymphoid leukemia in mice by median survival time at 300 mg/kg (1 qd treatment schedule) dosage; 14.5/7.0
L1210 [8] = assay: Antitumor activity was determined against the ip implanted L1210 leukemia in mice by 45-day survivors in mice at 200 mg/kg (treatment of 1qd schedule) dosage; assay type: functional, Mus musculus; conditions: route intraperitoneal
In short: (§4)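 DBA/2J mice in groups of 6 (wt 23-28 g) were inoculated ip with 1×10^6 L1210 cells on day 0. Dosing was ip from 24 h, in 0.9% NaCl with 0.5% Tween-80 (conjugates sonicated), across a range of doses. Mice were observed daily until death or 45 days. Median T/C was computed from survivors per NCI protocols, and ILS = (T/C − 1)×100.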

L1210 [9] = assay: Antitumor activity against ip implanted L1210 leukemia in mice expressed as active dose range (1 qd treatment schedule) required to produce increase in life span by >25% was determined; Range is 100-250; assay type: functional, Mus musculus; in short: as §3
P388 [10] = assay: Antitumor activity was determined against the ip implanted P388 leukemia in mice by range in survival days at 200 mg/kg (1 qd treatment schedule) dosage; Range is 24->45; assay type: functional, Mus musculus; conditions: route intraperitoneal
P388 [11] = assay: Antitumor activity was determined against the ip implanted P388 leukemia in mice by 45-day survivors in mice at 200 mg/kg (1 qd treatment schedule) dosage; assay type: functional, Mus musculus; conditions: route intraperitoneal; in short: as §2
L1210 [12] = assay: Antitumor activity against the ic implanted L1210 lymphoid leukemia in mice expressed as optimal dose (1 qd treatment schedule) required to produce greatest increase in life span was determined; assay type: functional, Mus musculus; in short: as §1
P388 [13] = assay: Antitumor activity was determined against the ip implanted P388 leukemia in mice by change in […] at 200 mg/kg (1 qd treatment schedule) dosage; assay type: functional, Mus musculus; conditions: route intraperitoneal
In short: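 P388 leukemia, 1×10^6 cells implanted ip on day 0 into DBA/2J mice, groups of 6 (wt 23-33 g). Dosing ip started 24 h post-inoculation, vehicle 0.9% NaCl containing 0.5% Tween-80. Animals were observed daily until death or 45 days. Outputs were weight change, median survival T/C from survivors per NCI protocols, and %ILS = (T/C − 1) × 100.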

L1210 [14] = assay: Antitumor activity was determined against the ip implanted L1210 leukemia in mice by change in […] at 200 mg/kg (treatment of 1qd schedule) dosage; assay type: functional, Mus musculus; conditions: route intraperitoneal
In short: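 DBA/2J mice, 6 per group (wt 23-28 g), inoculated ip with 1×10^6 L1210 cells on day 0. Treatment was given ip in 0.9% NaCl with 0.5% Tween-80, starting 24 h later. Weight change was taken on day 8. Mice were observed daily until death or 45 days. Median survival T/C and %ILS = (T/C − 1) × 100 came from survivors per NCI protocols, and 45-day survivors were counted.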

P388 [15] = assay: Antitumor activity against ip implanted P388 leukemia in mice expressed as active dose range (1 qd treatment schedule) required to produce increase in life span by >25% was determined; Range is 200-300; assay type: functional, Mus musculus
In short: (§5)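 P388 leukemia: 1 × 10^6 cells were given ip on day 0 to DBA/2J mice, groups of 6 (23-33 g). Treatment was ip from 24 h after inoculation, vehicle 0.9% NaCl with 0.5% Tween-80. Mice were observed daily until death or 45 days. Median survival T/C was calculated from survivors per NCI protocols, and ILS = (T/C − 1) × 100. Active range means doses giving ILS ≥25%; optimal dose means greatest ILS.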

P388 [16] = assay: Antitumor activity against the ip implanted P388 leukemia in mice expressed as optimal dose (1 qd treatment schedule) required to produce greatest increase in life span was determined; assay type: functional, Mus musculus; in short: as §5
L1210 [17] = assay: Antitumor activity was determined against the ip implanted L1210 leukemia in mice by percent increase in life span at 200 mg/kg (treatment of 1qd schedule) dosage; assay type: functional, Mus musculus; conditions: route intraperitoneal; in short: as §4
L1210 [18] = assay: Antitumor activity was determined against the ip implanted L1210 leukemia in mice by range in survival days at 200 mg/kg (treatment of 1qd schedule) dosage; Range is 14-23; assay type: functional, Mus musculus; conditions: route intraperitoneal
In short: (§6)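 DBA/2J mice, 23-28 g, in groups of 6, were inoculated ip with 1×10^6 L1210 cells on day 0. Dosing was ip starting 24 h later on the stated daily schedules. Conjugates were given as sonicated solutions and reference prodrugs as suspensions in 0.9% NaCl with 0.5% Tween-80. Mice were observed daily until death or 45 days. Median survival T/C was calculated from survivors per NCI protocols.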

L1210 [19] = assay: Antitumor activity was determined against the ip implanted L1210 leukemia in mice by percent median survival rate (treated/control) at 200 mg/kg (treatment of 1qd schedule) dosage; 19.5/7.0; assay type: functional, Mus musculus; conditions: route intraperitoneal; in short: as §6

CCCCCCCCCCCCCCCC(=O)Nc1ccn([C@@H]2O[C@H](CO)[C@@H](O)[C@@H]2O)c(=O)n1
ILS (L1210 [1]): 107 | T/C (P388 [2]): >45% | ILS (P388 [3]): >275 | Optimal dose (L1210 [4]): 200 mg/kg/day | Range (L1210 [5]): 14 | Weight change (L1210 [6]): -2.04 g mouse-1 | median survival time (L1210 [7]): 14.5 days | Survivors (L1210 [8]): 0 | Active dose range (L1210 [9]): 100 mg/kg/day | Range (P388 [10]): 24 | Survivors (P388 [11]): 5 | Optimal dose (L1210 [12]): 300 mg | Weight change (P388 [13]): 0.75 g mouse-1 | Weight change (L1210 [14]): -0.5 g mouse-1 | Active dose range (P388 [15]): 200 mg/kg/day | Optimal dose (P388 [16]): 200 mg | ILS (L1210 [17]): 179 | Range (L1210 [18]): 14 | median survival time (L1210 [19]): 19.5 days
